Reference: paper PMC4738094 (Bioorganic & medicinal chemistry, 2015)
“Also recorded” adds a separate entry of the source.

Test system: Neuro-2A neuroblastoma cells
Assay: MTT cell viability assay under Aβ-induced cytotoxicity
Format: cell-based, Murine
Settings: Neuro-2A cells exposed to Aβ
In short: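 Neuro-2A cells grown in DMEM with 10% FBS and penicillin-streptomycin at 37°C, 5% CO2. Cells briefly trypsinised, seeded at 2,000–4,000 cells/mL, and rested 6 h. Aβ25–35 (from 833 µM solution), test compound (from 250 µM solution) and MTT were added together for 6 h. Extraction buffer (acetic acid/SDS in DMF/water, pH 4.7) was then added, with 6 h shaking in the dark at 37°C. A570 was expressed relative to an Aβ-free control.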

| SMILES | protection of cells against Aβ/ROS-induced stress (in words) |
| --- | --- |
| O=C(/C=C/c1ccc(O)c(O)c1)c1cccc(O)c1 [Compound 8, (E)-3-(3,4-dihydroxyphenyl)-1-(3-hydroxyphenyl)prop-2-en-1-one] | only modest protection |
| O=C(/C=C/c1ccc(O)c(O)c1)c1ccc(O)cc1 [Compound 9, (E)-3-(3,4-dihydroxyphenyl)-1-(4-hydroxyphenyl)prop-2-en-1-one] | increased cell viability at a modest but noticeable level |
| O=C(/C=C/c1cccc(O)c1)c1ccc(O)cc1O [Compound 10, (E)-1-(2,4-dihydroxyphenyl)-3-(3-hydroxyphenyl)prop-2-en-1-one] | poor rescue compound |
| O=C(/C=C/c1ccc(O)c(O)c1)c1c(O)cccc1O [Compound 11, (E)-1-(2,6-dihydroxyphenyl)-3-(3,4-dihydroxyphenyl)prop-2-en-1-one] | increased cell viability at a modest but noticeable level |
| O=C(/C=C/c1ccc(O)c(O)c1)c1cc(O)ccc1O [Compound 12, (E)-1-(2,5-dihydroxyphenyl)-3-(3,4-dihydroxyphenyl)prop-2-en-1-one] | good rescue properties; also recorded: increased cell viability at a modest but noticeable level |
| O=C(/C=C/c1ccc(O)c(O)c1)c1ccc(O)c(O)c1 [Compound 13, (E)-1,3-bis(3,4-dihydroxyphenyl)prop-2-en-1-one] | increased cell viability at a modest but noticeable level |
| O=C(/C=C/c1ccc(O)c(O)c1)c1cc(O)cc(O)c1 [Compound 14, (E)-3-(3,4-dihydroxyphenyl)-1-(3,5-dihydroxyphenyl)prop-2-en-1-one] | increased cell viability at a modest but noticeable level |
| O=C(/C=C/c1ccc(O)c(O)c1)c1ccc(O)cc1O [Compound 15, (E)-1-(2,4-dihydroxyphenyl)-3-(3,4-dihydroxyphenyl)prop-2-en-1-one] | best level of protection |
| O=C(/C=C/c1cccc(O)c1O)c1ccc(O)c(O)c1 [Compound 16, (E)-3-(2,3-dihydroxyphenyl)-1-(3,4-dihydroxyphenyl)prop-2-en-1-one] | increased cell viability at a modest but noticeable level |
| O=C(/C=C/c1cc(O)ccc1O)c1ccc(O)c(O)c1 [Compound 17, (E)-3-(2,5-dihydroxyphenyl)-1-(3,4-dihydroxyphenyl)prop-2-en-1-one] | best level of protection |
| O=C(/C=C/c1ccc(O)c(O)c1)c1ccc(O)c(O)c1O [Compound 18, (E)-3-(3,4-dihydroxyphenyl)-1-(2,3,4-trihydroxyphenyl)prop-2-en-1-one] | best level of protection |
| O=C(/C=C/c1ccc(O)c(O)c1O)c1ccc(O)c(O)c1 [Compound 19, (E)-1-(3,4-dihydroxyphenyl)-3-(2,3,4-trihydroxyphenyl)prop-2-en-1-one] | increased cell viability at a modest but noticeable level |
| O=C(/C=C/c1ccc(O)c(O)c1O)c1ccc(O)c(O)c1O [Compound 20, (E)-1,3-bis(2,3,4-trihydroxyphenyl)prop-2-en-1-one] | best level of protection |

Test system: not given
Assay: not given
Settings: ref [74]; cited from earlier work

| SMILES | standard reduction potential [mV] |
| --- | --- |
| Oc1ccccc1O [catechol] | 530 |
| Oc1ccc(O)cc1 [hydroquinone] | 459 |
| Oc1cccc(O)c1 [resorcinol] | 720 |

Test system: XO
Assay: not given
Settings: read-out: IC50 (XO inhibition); ref [6]; cited from earlier work

| SMILES | IC50 [µM] |
| --- | --- |
| Oc1ncnc2[nH]ncc12 [Allopurinol] | 0.2 to 50 |

Same assay, conditions: ref [16]; cited from earlier work

| SMILES | potency (XO inhibition) |
| --- | --- |
| Cc1nc(-c2ccc(OCC(C)C)c(C#N)c2)sc1C(=O)O [febuxostat] | subnanomolar range |
